Data reported in ChEMBL document CHEMBL1132247, “Synthesis and nicotinic acetylcholine receptor in vivo binding properties of 2-fluoro-3-[2(S)-2-azetidinylmethoxy]pyridine: a new positron emission tomography ligand for nicotinic receptors” (J Med Chem, 1999).

Legend:
[1] = species on record: Rattus norvegicus; test: Biodistribution in rat cerebellum, expressed as percent I.D./g tissue; format: ADME, organism-based; settings: in vivo
In short: (§1)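 Male Sprague–Dawley rats (190–200 g) received 30 μCi (1.1 MBq) of the 18F-labelled tracer i.v. into a tail vein, formulated in physiological saline and given within 15 min of end of synthesis. Rats were decapitated at selected times, and the brain was removed and dissected on ice. Regions were weighed and gamma-counted alongside injected-dose aliquots, and values were expressed as % I.D./g tissue.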

[2] = species on record: Rattus norvegicus; test: Biodistribution in rat superior coliculus, expressed as percent I.D./g tissue; format: ADME, organism-based; settings: in vivo; in short: as §1
[3] = species on record: Rattus norvegicus; test: Biodistribution in rat thalamus, expressed as percent I.D./g tissue; format: ADME, organism-based; settings: in vivo; in short: as §1
[4] = Binding affinity towards human Nicotinic acetylcholine receptor was determined using [3H]-cytisine
[5] = Binding affinity towards human Nicotinic acetylcholine receptor was determined using [3H]epibatidine
[6] = target: Neuronal acetylcholine receptor; alpha4/beta2 (Homo sapiens, UniProt P17787+P43681); test: Binding affinity against human Nicotinic acetylcholine receptor alpha4-beta2
Chain of Neuronal acetylcholine receptor; alpha4/beta2 (P17787 whole entry): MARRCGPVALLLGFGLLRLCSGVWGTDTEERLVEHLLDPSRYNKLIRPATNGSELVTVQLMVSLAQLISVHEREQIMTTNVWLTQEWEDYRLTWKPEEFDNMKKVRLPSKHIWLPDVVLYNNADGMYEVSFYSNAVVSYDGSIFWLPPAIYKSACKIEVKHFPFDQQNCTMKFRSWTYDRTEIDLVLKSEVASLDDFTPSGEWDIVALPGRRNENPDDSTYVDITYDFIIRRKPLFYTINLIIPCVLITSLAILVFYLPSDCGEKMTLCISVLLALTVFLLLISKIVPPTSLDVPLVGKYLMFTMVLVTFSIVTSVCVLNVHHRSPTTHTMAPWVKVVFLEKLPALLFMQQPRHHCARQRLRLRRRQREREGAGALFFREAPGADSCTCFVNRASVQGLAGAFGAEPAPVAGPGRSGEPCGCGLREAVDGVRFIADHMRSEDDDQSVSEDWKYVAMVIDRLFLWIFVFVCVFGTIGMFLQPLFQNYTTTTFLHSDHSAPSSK
Chain of Neuronal acetylcholine receptor; alpha4/beta2 (P43681 whole entry): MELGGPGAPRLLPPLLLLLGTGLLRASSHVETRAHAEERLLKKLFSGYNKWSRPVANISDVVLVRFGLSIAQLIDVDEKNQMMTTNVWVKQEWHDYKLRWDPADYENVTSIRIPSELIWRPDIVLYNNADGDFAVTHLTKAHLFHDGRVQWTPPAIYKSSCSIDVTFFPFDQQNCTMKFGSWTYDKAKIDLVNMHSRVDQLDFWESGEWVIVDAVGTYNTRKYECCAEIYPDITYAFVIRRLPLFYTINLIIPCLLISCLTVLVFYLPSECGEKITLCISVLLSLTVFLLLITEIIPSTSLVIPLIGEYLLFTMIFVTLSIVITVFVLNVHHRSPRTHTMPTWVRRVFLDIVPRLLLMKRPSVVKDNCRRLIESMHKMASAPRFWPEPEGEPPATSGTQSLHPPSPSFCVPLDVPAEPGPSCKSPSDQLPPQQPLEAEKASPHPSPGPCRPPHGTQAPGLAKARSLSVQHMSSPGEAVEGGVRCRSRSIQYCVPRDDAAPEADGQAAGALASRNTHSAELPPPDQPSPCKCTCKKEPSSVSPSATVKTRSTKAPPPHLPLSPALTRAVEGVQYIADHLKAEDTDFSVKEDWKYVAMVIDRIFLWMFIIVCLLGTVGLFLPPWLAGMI

SMILES	Biodistribution [1]	Biodistribution [2]	Biodistribution [3]	Ki [4]	Ki [5]	Ki [6]
Fc1ncccc1OC[C@@H]1CCN1	0.2%	0.2%	0.3%	0.048 nM	0.046 nM	–
c1cncc(OC[C@@H]2CCN2)c1	–	–	–	–	–	0.05 nM
O=c1cccc2n1CC1CNC[C@H]2C1 (single isomer, unassigned) [CYTISINICLINE]	0.2%	0.2%	0.2%	–	–	–
Clc1ccc(C2CC3CCC2N3)cn1 (stereo not drawn) [EPIBATIDINE]	0.2%	0.2%	0.2%	–	–	–
CN1C2CCCC1CC(NC(=O)c1nn(C)c3ccccc13)C2 (stereo not drawn) [GRANISETRON]	0.2%	0.6%	0.9%	–	–	–
CNC(=O)Oc1ccc2c(c1)[C@]1(C)CCN(C)[C@@H]1N2C [PHYSOSTIGMINE]	0.2%	0.4%	0.5%	–	–	–
